“Also recorded” adds a separate entry of the source.
Tests used:
LNCaP cells = test: MTT staining cytotoxicity, LNCaP; format: cell-based, human; settings: read-out: IC50 (MTT)
Method in brief: (§1)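 Cells were seeded at 5 × 10⁴ cells/ml (DU-145 in EMEM, LNCaP in RPMI, 10% FBS) and allowed to attach for 24 h. Free test compound was given at 1.56–50 μM, with DMSO and empty liposome controls, for 24, 48 or 72 h. MTT (0.25 mg/ml final) was added for 2 h at 37°C, formazan dissolved in DMSO, and absorbance read at 590 nm. IC50 came from the concentration-effect curve. Triplicates, n = 3.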

[1] = free form, rapid metabolism ref 10; cited from earlier work
[2] = tested on: PC-3 cell tumor xenografts; test: In vivo prostate tumor xenograft growth; design: species or system athymic nude mice; settings: 5 mg/kg i.p., 2 days/week from day 7 to day 25
Method in brief: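 Male athymic nude mice, 6-8 weeks old (n = 5-6), received 3 million PC-3 cells in sterile saline SC. From day 7, dosing was i.p. twice weekly: free or sterically stabilized liposomal test compound at 5 mg/kg, with DMSO or empty liposome controls. Calipers were used on days 7, 14, 21 and 25, with volume = ½[length × width²]. Tumors were excised and weighed on day 25.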

PC-3 cells = test: Annexin V and PI staining by flow cytometry; format: cell-based, human; settings: PC-3, 48 hr; free IPA-3 20-30 μM
Method in brief: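 PC-3 cells (F12K, 10% FBS, 37°C, 5% CO₂) were grown 24 h, then exposed to free test compound, liposomal test compound or empty liposomes. After treatment they were PBS-washed twice and stained for 10 min with annexin V-FITC and PI in HEPES binding buffer (140 mM NaCl, 1.8 mM CaCl2, pH 7.4). Cells were washed three times, scraped off, and 10,000 events counted by flow cytometry. Mean ± SEM of percent stained cells.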

MCF-7 = test: MTT staining cytotoxicity, MCF-7; format: cell-based, human; settings: read-out: IC50 (MTT)
MDA-231 = test: MTT staining cytotoxicity, MDA-231; format: cell-based, human; settings: read-out: IC50 (MTT)
prostate tumor xenograft = settings: daily administration ref 8; cited from earlier work
[3] = tested on: PC-3 cell tumor xenografts; test: TUNEL assay of apoptosis in tumor xenograft sections; format: in vivo, athymic nude mice; settings: 5 mg/kg i.p., 2 days/week, day 25
Method in brief: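 PC-3 xenografts were collected on day 25, after 18 days of i.p. dosing twice weekly at 5 mg/kg, with DMSO and empty liposome controls. Frozen sections were fixed in 2% paraformaldehyde (4°C, 30 min) and permeabilized in ethanol:acetic acid 2:1. They were labeled with fluorescein-12-dUTP by terminal deoxynucleotidyl transferase and counterstained with DAPI. TUNEL-positive cells were counted by fluorescence microscopy (n = 4).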

[4] = Body weight of tumor bearing mice; format: in vivo, athymic nude mice; settings: 5 mg/kg i.p., 2 days/week, after 25 days
Method in brief: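 Athymic nude mice carried SC PC-3 xenografts and were dosed i.p. twice weekly from day 7. Groups were free or liposomal test compound at 5 mg/kg, DMSO, or empty liposomes. Body weight was recorded on day 25 after implantation, which was day 18 of treatment. Mean ± SEM.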

[5] = tested on: human prostate cancer PC-3, LNCaP and DU-145 cells; test: MTT staining cytotoxicity in prostate cancer cell lines; format: cell-based; settings: concentrations of 5-30 μM; 24, 48, 72 hrs
DU-145 cells = test: MTT staining cytotoxicity, DU-145; format: cell-based, human
Method in brief: as §1

**Q.** What does the source list for Oc1ccc2ccccc2c1SSc1c(O)ccc2ccccc12 [IPA-3]?
**A.** IC50 (LNCaP cells): 10 µM; half-life in vivo [1]: very short; PC-3 cell tumor xenograft growth [2]: ineffective; also recorded: did not have a significant effect; percent cells staining positive for annexin V alone (PC-3 cells): significantly increased; percent cells staining positive for both annexin V and PI (PC-3 cells): significantly increased; IC50 (MCF-7): 25 µM; IC50 (MDA-231): 8 µM; prostate tumor xenograft growth (prostate tumor xenograft): reduced; number of apoptotic (TUNEL positive) cells per field compared to control groups [3]: significant increases; effect on body weight of mice [4]: no significant effect; effect on MTT staining [5]: concentration- and time-dependent decreases in MTT staining; susceptibility to toxicity (MTT staining) (DU-145 cells; DU-145 compared to PC-3 and LNCaP cells): less susceptible; IC50 (DU-145 cells; read-out: IC50 (MTT), DU-145): ~32 µM

From publication PMC4889517 (Nanomedicine : nanotechnology, biology, and medicine, 2016)
